ChEMBL document CHEMBL4765325, “Discovery of dihydropyrrolidones as novel inhibitors against influenza A virus” (Eur J Med Chem, 2020)

Assays:
[1] = Selectivity index, ratio of CC50 for dog MDCK cells to IC50 for antiviral activity against Influenza A virus (A/Puerto Rico/8/34(H1N1)) harboring NA H274Y mutant; type: toxicity; conditions: read-out: Ratio CC50/IC50
Procedure, shortened: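 SI = CC50/IC50, both from MTT read-outs in MDCK cells in triplicate. Cytotoxicity: 2 × 10⁴ cells/well, overnight at 37 °C with 5% CO2, then compound at 1.56–400 µM for 48 h, MTT 4 h, DMSO, A570. Antiviral: cells infected 1 h, washed, then cultured 48 h in DMEM with TPCK and two-fold serial compound dilutions.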

Influenza A virus = assay: Antiviral activity against Influenza A virus (A/Puerto Rico/8/34(H1N1)) harboring NA H274Y mutant infected in dog MDCK cells assessed as reduction in virus-induced cytopathogenicity incubated for 48 hrs by microscopic analysis; type: functional, organism-based, A/Puerto Rico/8/1934(H1N1)
Procedure, shortened: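 MDCK cells were infected with each IAV strain at 100TCID₅₀ for 1 h, then washed twice with PBS. They were cultured 48 h in DMEM with two-fold serial compound dilutions and 1 mg/ml TPCK. Antiviral activity was read by an MTT-based method, giving IC₅₀ from triplicate wells as mean SD.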

SMILES: CCOC(=O)C1=C(Nc2ccc(C(F)(F)F)cc2)C(=O)N(c2ccc(C(F)(F)F)cc2)C1c1ccccc1 (configuration not stated)
- selectivity ratio [1]: > 61.6
- IC50 (Influenza A virus): 6.48 µM
